Measured values published in ChEMBL document CHEMBL4689842, “EUbOPEN Chemogenomics Library wave 1” (2021).

System: Fibroblast
Assay: Multiplex assay against human fibroblast
Type: toxicity, cell-based
In short: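 Cells stained live at seeding with Hoechst33342, BioTracker Green Microtubule Cytoskeleton Dye, MitoTracker Red and Annexin V Alexa Fluor 680 were imaged on a CQ1 microscope at 37°C and 5% CO2 after compound addition. Their classification by CellPathfinder machine-learning gating ran from Hoechst high-intensity objects versus normal cells, to healthy, pyknosed or fragmented nuclei among normal cells, to mitotic or apoptotic among pyknosed cells. Tubulin, mitochondrial-mass and membrane-permeability phenotypes are per cents of healthy-nucleus cells.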

[1] = 12 h, 1 µM, compound concentration 1 uM, replicate 1
[2] = 12 h, 1 µM, compound concentration 1 uM, replicate 2
[3] = 12 h, 10 µM, compound concentration 10 uM, replicate 1
[4] = 12 h, 10 µM, compound concentration 10 uM, replicate 2
[5] = 24 h, 1 µM, compound concentration 1 uM, replicate 1
[6] = 24 h, 1 µM, compound concentration 1 uM, replicate 2
[7] = 24 h, 10 µM, compound concentration 10 uM, replicate 1
[8] = 24 h, 10 µM, compound concentration 10 uM, replicate 2
[9] = 48 h, 1 µM, compound concentration 1 uM, replicate 1
[10] = 48 h, 1 µM, compound concentration 1 uM, replicate 2
[11] = 48 h, 10 µM, compound concentration 10 uM, replicate 1
[12] = 48 h, 10 µM, compound concentration 10 uM, replicate 2

## Cc1nc(-c2ccc(-c3ccc(C(=O)N4CCc5cc6c(cc54)C4(CCN(C)CC4)CO6)cc3)c(C)c2)no1 [SB-224289]
[1]
  Population Apoptotic (%): 66%
  Population Fragmented Nuclei (%): 35%
  Population Healthy Nuclei (%): 33%
  Population Hoechst High Intensity Objects (%): 7%
  Population Membrane Permeable-Phenotype (%): 18%
  Population Mitochondria Different-Phenotype (%): 25%
  Population Mitotic Cells (%): 33%
  Population Normal (%): 92%
  Population Pyknosed Nuclei (%): 31%
  Population Tubulin-Different-Phenotype (%): 75%
  Total Cell Count: 188
[2]
  Population Apoptotic (%): 28%
  Population Fragmented Nuclei (%): 4%
  Population Healthy Nuclei (%): 81%
  Population Hoechst High Intensity Objects (%): 12%
  Population Membrane Permeable-Phenotype (%): 10%
  Population Mitochondria Different-Phenotype (%): 42%
  Population Mitotic Cells (%): 71%
  Population Normal (%): 87%
  Population Pyknosed Nuclei (%): 14%
  Population Tubulin-Different-Phenotype (%): 37%
  Total Cell Count: 65
[3]
  Population Apoptotic (%): 71%
  Population Fragmented Nuclei (%): 34%
  Population Healthy Nuclei (%): 40%
  Population Hoechst High Intensity Objects (%): 15%
  Population Membrane Permeable-Phenotype (%): 5%
  Population Mitochondria Different-Phenotype (%): 62%
  Population Mitotic Cells (%): 28%
  Population Normal (%): 84%
  Population Pyknosed Nuclei (%): 24%
  Population Tubulin-Different-Phenotype (%): 89%
  Total Cell Count: 213
[4]
  Population Apoptotic (%): 63%
  Population Fragmented Nuclei (%): 7%
  Population Healthy Nuclei (%): 77%
  Population Hoechst High Intensity Objects (%): 11%
  Population Membrane Permeable-Phenotype (%): 54%
  Population Mitochondria Different-Phenotype (%): 100%
  Population Mitotic Cells (%): 36%
  Population Normal (%): 88%
  Population Pyknosed Nuclei (%): 15%
  Population Tubulin-Different-Phenotype (%): 100%
  Total Cell Count: 56
[5]
  Population Apoptotic (%): 65%
  Population Fragmented Nuclei (%): 32%
  Population Healthy Nuclei (%): 41%
  Population Hoechst High Intensity Objects (%): 14%
  Population Membrane Permeable-Phenotype (%): 20%
  Population Mitochondria Different-Phenotype (%): 27%
  Population Mitotic Cells (%): 34%
  Population Normal (%): 85%
  Population Pyknosed Nuclei (%): 25%
  Population Tubulin-Different-Phenotype (%): 79%
  Total Cell Count: 202
[6]
  Population Apoptotic (%): 0%
  Population Fragmented Nuclei (%): 15%
  Population Healthy Nuclei (%): 77%
  Population Hoechst High Intensity Objects (%): 9%
  Population Membrane Permeable-Phenotype (%): 6%
  Population Mitochondria Different-Phenotype (%): 38%
  Population Mitotic Cells (%): 100%
  Population Normal (%): 90%
  Population Pyknosed Nuclei (%): 7%
  Population Tubulin-Different-Phenotype (%): 22%
  Total Cell Count: 73
[7]
  Population Apoptotic (%): 78%
  Population Fragmented Nuclei (%): 35%
  Population Healthy Nuclei (%): 25%
  Population Hoechst High Intensity Objects (%): 17%
  Population Membrane Permeable-Phenotype (%): 2%
  Population Mitochondria Different-Phenotype (%): 61%
  Population Mitotic Cells (%): 21%
  Population Normal (%): 82%
  Population Pyknosed Nuclei (%): 38%
  Population Tubulin-Different-Phenotype (%): 66%
  Total Cell Count: 186
[8]
  Population Apoptotic (%): 76%
  Population Fragmented Nuclei (%): 16%
  Population Healthy Nuclei (%): 56%
  Population Hoechst High Intensity Objects (%): 11%
  Population Membrane Permeable-Phenotype (%): 86%
  Population Mitochondria Different-Phenotype (%): 100%
  Population Mitotic Cells (%): 23%
  Population Normal (%): 88%
  Population Pyknosed Nuclei (%): 26%
  Population Tubulin-Different-Phenotype (%): 100%
  Total Cell Count: 63
[9]
  Population Apoptotic (%): 68%
  Population Fragmented Nuclei (%): 44%
  Population Healthy Nuclei (%): 46%
  Population Hoechst High Intensity Objects (%): 21%
  Population Membrane Permeable-Phenotype (%): 8%
  Population Mitochondria Different-Phenotype (%): 6%
  Population Mitotic Cells (%): 31%
  Population Normal (%): 78%
  Population Pyknosed Nuclei (%): 8%
  Population Tubulin-Different-Phenotype (%): 50%
  Total Cell Count: 277
[10]
  Population Apoptotic (%): 0%
  Population Fragmented Nuclei (%): 48%
  Population Healthy Nuclei (%): 50%
  Population Hoechst High Intensity Objects (%): 27%
  Population Membrane Permeable-Phenotype (%): 12%
  Population Mitochondria Different-Phenotype (%): 3%
  Population Mitotic Cells (%): 100%
  Population Normal (%): 72%
  Population Pyknosed Nuclei (%): 0%
  Population Tubulin-Different-Phenotype (%): 56%
  Total Cell Count: 169
[11]
  Population Apoptotic (%): 90%
  Population Fragmented Nuclei (%): 46%
  Population Healthy Nuclei (%): 21%
  Population Hoechst High Intensity Objects (%): 33%
  Population Membrane Permeable-Phenotype (%): 30%
  Population Mitochondria Different-Phenotype (%): 50%
  Population Mitotic Cells (%): 10%
  Population Normal (%): 66%
  Population Pyknosed Nuclei (%): 31%
  Population Tubulin-Different-Phenotype (%): 85%
  Total Cell Count: 142
[12]
  Population Apoptotic (%): 100%
  Population Fragmented Nuclei (%): 47%
  Population Healthy Nuclei (%): 15%
  Population Hoechst High Intensity Objects (%): 29%
  Population Membrane Permeable-Phenotype (%): 14%
  Population Mitochondria Different-Phenotype (%): 85%
  Population Mitotic Cells (%): 0%
  Population Normal (%): 70%
  Population Pyknosed Nuclei (%): 36%
  Population Tubulin-Different-Phenotype (%): 71%
  Total Cell Count: 127

## Cc1nc(-c2cn3c(n2)-c2ccc(-c4cnn(C(C)(C)C(N)=O)c4)cc2OCC3)n(C(C)C)n1 [TASELISIB]
[1]
  Population Apoptotic (%): 85%
  Population Fragmented Nuclei (%): 29%
  Population Healthy Nuclei (%): 53%
  Population Hoechst High Intensity Objects (%): 12%
  Population Membrane Permeable-Phenotype (%): 7%
  Population Mitochondria Different-Phenotype (%): 6%
  Population Mitotic Cells (%): 14%
  Population Normal (%): 87%
  Population Pyknosed Nuclei (%): 17%
  Population Tubulin-Different-Phenotype (%): 16%
  Total Cell Count: 221
[2]
  Population Apoptotic (%): 100%
  Population Fragmented Nuclei (%): 61%
  Population Healthy Nuclei (%): 33%
  Population Hoechst High Intensity Objects (%): 30%
  Population Membrane Permeable-Phenotype (%): 15%
  Population Mitochondria Different-Phenotype (%): 10%
  Population Mitotic Cells (%): 0%
  Population Normal (%): 69%
  Population Pyknosed Nuclei (%): 5%
  Population Tubulin-Different-Phenotype (%): 60%
  Total Cell Count: 86
[3]
  Population Apoptotic (%): 71%
  Population Fragmented Nuclei (%): 25%
  Population Healthy Nuclei (%): 65%
  Population Hoechst High Intensity Objects (%): 11%
  Population Membrane Permeable-Phenotype (%): 7%
  Population Mitochondria Different-Phenotype (%): 2%
  Population Mitotic Cells (%): 28%
  Population Normal (%): 88%
  Total Cell Count: 188
[4]
  Population Apoptotic (%): 33%
  Population Fragmented Nuclei (%): 47%
  Population Healthy Nuclei (%): 43%
  Population Hoechst High Intensity Objects (%): 30%
  Population Membrane Permeable-Phenotype (%): 13%
  Population Mitochondria Different-Phenotype (%): 13%
  Population Mitotic Cells (%): 66%
  Population Normal (%): 69%
  Population Pyknosed Nuclei (%): 8%
  Population Tubulin-Different-Phenotype (%): 0%
  Total Cell Count: 99
[5]
  Population Apoptotic (%): 78%
  Population Fragmented Nuclei (%): 32%
  Population Healthy Nuclei (%): 51%
  Population Hoechst High Intensity Objects (%): 14%
  Population Membrane Permeable-Phenotype (%): 5%
  Population Mitochondria Different-Phenotype (%): 7%
  Population Mitotic Cells (%): 21%
  Population Normal (%): 85%
  Population Pyknosed Nuclei (%): 16%
  Population Tubulin-Different-Phenotype (%): 18%
  Total Cell Count: 238
[6]
  Population Apoptotic (%): 60%
  Population Fragmented Nuclei (%): 62%
  Population Healthy Nuclei (%): 30%
  Population Hoechst High Intensity Objects (%): 27%
  Population Membrane Permeable-Phenotype (%): 14%
  Population Mitochondria Different-Phenotype (%): 0%
  Population Mitotic Cells (%): 40%
  Population Normal (%): 72%
  Population Pyknosed Nuclei (%): 7%
  Population Tubulin-Different-Phenotype (%): 47%
  Total Cell Count: 97
[7]
  Population Apoptotic (%): 73%
  Population Fragmented Nuclei (%): 23%
  Population Healthy Nuclei (%): 67%
  Population Hoechst High Intensity Objects (%): 13%
  Population Membrane Permeable-Phenotype (%): 6%
  Population Mitochondria Different-Phenotype (%): 2%
  Population Mitotic Cells (%): 26%
  Population Normal (%): 86%
  Population Tubulin-Different-Phenotype (%): 1%
  Total Cell Count: 188
[8]
  Population Apoptotic (%): 42%
  Population Fragmented Nuclei (%): 38%
  Population Healthy Nuclei (%): 51%
  Population Hoechst High Intensity Objects (%): 22%
  Population Membrane Permeable-Phenotype (%): 10%
  Population Mitochondria Different-Phenotype (%): 15%
  Population Mitotic Cells (%): 57%
  Population Normal (%): 77%
  Population Pyknosed Nuclei (%): 9%
  Population Tubulin-Different-Phenotype (%): 5%
  Total Cell Count: 99
